Measured values reported in PMC4750707 (Antimicrobial Agents and Chemotherapy, 2016).
Values after ≈ are worked out from the molar mass of the structure shown.

What was measured:
H. influenzae PBP4 = H. influenzae PBP4 (Haemophilus influenzae, UniProt P45161); test: PBP competition assay with Bocillin FL; format: binding
How it was run: (§1)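 H. influenzae Rd grown in supplemented BHI at 35°C (A600 0.6–0.7). Cells in KPN buffer (20 mM K-phosphate, 140 mM NaCl, pH 7.5), lysozyme-treated 30 min, French-pressed; membranes at 150,000 × g. Used 100–120 μg membrane protein. Test compound 10 min at 30°C, then Bocillin FL 100 μM final for 20 min. Gel fluorescence band volumes; IC50 from three assays of six concentrations.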

S. pneumoniae PBP2X = S. pneumoniae PBP2X (Streptococcus pneumoniae, UniProt P59676); test: PBP competition assay with Bocillin FL; format: binding
Chain of S. pneumoniae PBP2X (P59676 whole entry): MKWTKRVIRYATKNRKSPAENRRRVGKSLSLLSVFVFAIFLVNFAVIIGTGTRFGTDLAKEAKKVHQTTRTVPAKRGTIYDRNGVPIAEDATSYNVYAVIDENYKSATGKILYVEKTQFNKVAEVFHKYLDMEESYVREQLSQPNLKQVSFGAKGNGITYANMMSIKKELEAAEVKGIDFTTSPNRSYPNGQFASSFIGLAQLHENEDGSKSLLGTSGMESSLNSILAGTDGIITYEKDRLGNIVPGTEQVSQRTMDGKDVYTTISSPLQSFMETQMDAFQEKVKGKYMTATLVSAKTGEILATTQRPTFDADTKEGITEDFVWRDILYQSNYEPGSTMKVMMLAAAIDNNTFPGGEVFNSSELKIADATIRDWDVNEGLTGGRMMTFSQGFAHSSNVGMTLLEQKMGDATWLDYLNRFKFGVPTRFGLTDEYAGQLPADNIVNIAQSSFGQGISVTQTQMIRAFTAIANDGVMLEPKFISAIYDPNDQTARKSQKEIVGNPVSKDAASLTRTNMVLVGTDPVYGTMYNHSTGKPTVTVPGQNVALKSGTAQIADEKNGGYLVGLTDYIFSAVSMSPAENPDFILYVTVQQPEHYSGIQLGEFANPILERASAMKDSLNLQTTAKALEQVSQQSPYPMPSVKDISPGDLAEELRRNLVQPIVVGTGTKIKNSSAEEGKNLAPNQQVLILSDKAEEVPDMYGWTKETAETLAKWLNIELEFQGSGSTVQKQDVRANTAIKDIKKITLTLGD
How it was run: (§2)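 S. pneumoniae R6 was grown on blood agar at 37°C under 5% CO2, then in BHI with agitation to A600 ~1.0. Cells in KPN buffer pH 7.5 were lysozyme-treated and French-pressed; membranes (30–40 μg protein) were used. Test compound 10 min at 30°C, then Bocillin FL 100 μM final for 20 min. SDS-PAGE fluorescence; IC50 from three assays of six concentrations.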

H. influenzae PBP2 = H. influenzae PBP2 (Haemophilus influenzae, UniProt P44469); test: PBP competition assay with Bocillin FL; format: binding
Chain of H. influenzae PBP2 (P44469 whole entry): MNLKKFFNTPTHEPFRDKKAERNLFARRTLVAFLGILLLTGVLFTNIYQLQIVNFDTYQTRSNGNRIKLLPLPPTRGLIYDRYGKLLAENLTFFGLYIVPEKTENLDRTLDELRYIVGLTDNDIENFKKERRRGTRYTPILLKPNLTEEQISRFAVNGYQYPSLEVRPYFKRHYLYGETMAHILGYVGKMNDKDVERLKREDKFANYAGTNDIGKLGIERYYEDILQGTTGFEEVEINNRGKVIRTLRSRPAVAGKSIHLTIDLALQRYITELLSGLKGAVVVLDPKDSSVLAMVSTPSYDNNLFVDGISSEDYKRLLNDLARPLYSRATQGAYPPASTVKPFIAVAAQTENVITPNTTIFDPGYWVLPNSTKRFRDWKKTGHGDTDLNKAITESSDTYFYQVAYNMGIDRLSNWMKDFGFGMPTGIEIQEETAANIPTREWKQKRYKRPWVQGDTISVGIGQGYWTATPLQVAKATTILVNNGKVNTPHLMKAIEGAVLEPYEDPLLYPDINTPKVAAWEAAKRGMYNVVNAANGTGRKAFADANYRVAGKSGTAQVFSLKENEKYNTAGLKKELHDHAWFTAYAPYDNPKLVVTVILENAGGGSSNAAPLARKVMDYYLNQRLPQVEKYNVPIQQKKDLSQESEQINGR
How it was run: as §1

H. influenzae PBP3a/b = H. influenzae PBP3a/b (Haemophilus influenzae, UniProt P45059); test: PBP competition assay with Bocillin FL; format: binding
Chain of H. influenzae PBP3a/b (P45059 66-580 limits assumed): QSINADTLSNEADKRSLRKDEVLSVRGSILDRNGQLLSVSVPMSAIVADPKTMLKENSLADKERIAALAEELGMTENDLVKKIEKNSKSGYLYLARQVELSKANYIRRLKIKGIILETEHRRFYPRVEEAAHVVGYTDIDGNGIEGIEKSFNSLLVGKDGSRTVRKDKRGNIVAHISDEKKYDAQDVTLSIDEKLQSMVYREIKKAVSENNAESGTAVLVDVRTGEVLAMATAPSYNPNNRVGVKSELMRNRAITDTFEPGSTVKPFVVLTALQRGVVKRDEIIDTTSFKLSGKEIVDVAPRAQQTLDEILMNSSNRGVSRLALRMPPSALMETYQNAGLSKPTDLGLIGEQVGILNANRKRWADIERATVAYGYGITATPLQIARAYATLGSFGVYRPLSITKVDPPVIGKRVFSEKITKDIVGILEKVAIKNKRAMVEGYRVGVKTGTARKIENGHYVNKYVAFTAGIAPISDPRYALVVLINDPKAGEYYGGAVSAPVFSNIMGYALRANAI
How it was run: as §1

H. influenzae PBP5 = H. influenzae PBP5 (Haemophilus influenzae, UniProt P44466); test: PBP competition assay with Bocillin FL; format: binding
Chain of H. influenzae PBP5 (P44466 19-393): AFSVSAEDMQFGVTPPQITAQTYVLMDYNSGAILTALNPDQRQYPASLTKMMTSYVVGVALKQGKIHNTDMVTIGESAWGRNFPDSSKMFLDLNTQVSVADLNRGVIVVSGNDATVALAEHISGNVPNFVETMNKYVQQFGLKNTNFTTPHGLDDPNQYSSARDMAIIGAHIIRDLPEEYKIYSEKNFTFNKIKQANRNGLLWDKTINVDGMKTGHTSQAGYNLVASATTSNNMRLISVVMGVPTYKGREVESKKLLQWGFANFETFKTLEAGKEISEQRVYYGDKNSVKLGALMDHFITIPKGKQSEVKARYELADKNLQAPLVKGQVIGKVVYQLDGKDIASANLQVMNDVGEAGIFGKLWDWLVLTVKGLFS
How it was run: as §1

H. influenzae = test: Broth microdilution MIC; format: cell-based; details: Haemophilus influenzae
How it was run: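 MICs by CLSI broth microdilution in cation-adjusted Mueller-Hinton broth. Strains grown in BHI broth at 35°C: E. coli K-12, P. aeruginosa 1771 and S. aureus ATCC 29213. H. influenzae Rd grown in BHI with Haemophilus test medium supplement (hemin and β-NAD, 15 μg/ml each).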

H. influenzae PBP1b = H. influenzae PBP1b (Haemophilus influenzae, UniProt P45345); test: PBP competition assay with Bocillin FL; format: binding
Chain of H. influenzae PBP1b (P45345 whole entry): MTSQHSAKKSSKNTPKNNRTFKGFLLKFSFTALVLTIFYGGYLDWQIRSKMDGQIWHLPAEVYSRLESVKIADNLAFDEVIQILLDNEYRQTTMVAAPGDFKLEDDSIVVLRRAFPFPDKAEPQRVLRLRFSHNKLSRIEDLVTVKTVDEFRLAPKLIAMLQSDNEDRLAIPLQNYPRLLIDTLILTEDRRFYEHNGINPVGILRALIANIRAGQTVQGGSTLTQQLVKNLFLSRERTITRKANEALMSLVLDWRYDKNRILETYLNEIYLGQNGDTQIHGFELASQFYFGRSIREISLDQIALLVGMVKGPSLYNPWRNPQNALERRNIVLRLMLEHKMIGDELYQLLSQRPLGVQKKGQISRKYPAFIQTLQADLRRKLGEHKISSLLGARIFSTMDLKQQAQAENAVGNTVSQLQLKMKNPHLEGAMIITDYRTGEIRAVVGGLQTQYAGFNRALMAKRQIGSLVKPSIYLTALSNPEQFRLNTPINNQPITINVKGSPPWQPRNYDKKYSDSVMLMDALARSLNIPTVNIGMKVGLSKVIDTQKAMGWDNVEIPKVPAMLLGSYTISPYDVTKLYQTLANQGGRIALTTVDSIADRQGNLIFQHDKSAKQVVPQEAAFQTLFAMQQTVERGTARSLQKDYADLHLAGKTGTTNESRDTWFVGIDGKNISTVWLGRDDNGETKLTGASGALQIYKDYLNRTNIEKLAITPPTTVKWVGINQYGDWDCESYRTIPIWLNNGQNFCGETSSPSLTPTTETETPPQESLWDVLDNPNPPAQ
How it was run: as §1

H. influenzae PBP1a = H. influenzae PBP1a (Haemophilus influenzae, UniProt P31776); test: PBP competition assay with Bocillin FL; format: binding
Chain of H. influenzae PBP1a (P31776 whole entry): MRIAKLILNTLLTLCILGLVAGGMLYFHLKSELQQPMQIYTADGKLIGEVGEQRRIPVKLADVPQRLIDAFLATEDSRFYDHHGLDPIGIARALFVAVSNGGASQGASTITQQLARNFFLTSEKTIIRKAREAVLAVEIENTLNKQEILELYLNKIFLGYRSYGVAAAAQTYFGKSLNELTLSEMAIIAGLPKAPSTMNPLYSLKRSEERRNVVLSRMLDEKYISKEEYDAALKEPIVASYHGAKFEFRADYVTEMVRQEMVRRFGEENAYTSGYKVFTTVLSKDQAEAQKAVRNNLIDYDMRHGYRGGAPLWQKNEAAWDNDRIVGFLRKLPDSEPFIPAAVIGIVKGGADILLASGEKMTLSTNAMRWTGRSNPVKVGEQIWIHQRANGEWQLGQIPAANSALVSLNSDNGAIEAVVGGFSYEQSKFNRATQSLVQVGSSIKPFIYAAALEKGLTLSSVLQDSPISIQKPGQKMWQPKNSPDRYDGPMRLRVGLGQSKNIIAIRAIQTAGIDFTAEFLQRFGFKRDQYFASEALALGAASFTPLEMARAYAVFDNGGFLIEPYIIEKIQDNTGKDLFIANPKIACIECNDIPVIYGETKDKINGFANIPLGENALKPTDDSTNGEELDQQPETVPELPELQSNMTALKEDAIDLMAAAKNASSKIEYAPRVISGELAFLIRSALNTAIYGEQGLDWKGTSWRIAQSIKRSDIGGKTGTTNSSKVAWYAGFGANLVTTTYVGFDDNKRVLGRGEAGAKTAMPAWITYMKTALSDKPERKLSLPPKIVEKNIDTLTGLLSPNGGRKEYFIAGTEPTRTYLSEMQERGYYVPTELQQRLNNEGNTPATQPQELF
How it was run: as §1

S. pneumoniae PBP1a/b = test: PBP competition assay with Bocillin FL; format: binding, Streptococcus pneumoniae; details: S. pneumoniae R6 membranes; Bocillin FL 100 μM
How it was run: as §2

S. pneumoniae = test: Broth microdilution MIC; format: cell-based; details: Streptococcus pneumoniae
How it was run: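 MICs by CLSI broth microdilution in cation-adjusted Mueller-Hinton broth plus 2.5% lysed horse blood. S. pneumoniae R6 grown on blood agar at 37°C under 5% CO2.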

S. pneumoniae PBP2a/b = test: PBP competition assay with Bocillin FL; format: binding, Streptococcus pneumoniae; details: S. pneumoniae R6 membranes; Bocillin FL 100 μM
How it was run: as §2

Chain of H. influenzae PBP4 (P45161 27-479): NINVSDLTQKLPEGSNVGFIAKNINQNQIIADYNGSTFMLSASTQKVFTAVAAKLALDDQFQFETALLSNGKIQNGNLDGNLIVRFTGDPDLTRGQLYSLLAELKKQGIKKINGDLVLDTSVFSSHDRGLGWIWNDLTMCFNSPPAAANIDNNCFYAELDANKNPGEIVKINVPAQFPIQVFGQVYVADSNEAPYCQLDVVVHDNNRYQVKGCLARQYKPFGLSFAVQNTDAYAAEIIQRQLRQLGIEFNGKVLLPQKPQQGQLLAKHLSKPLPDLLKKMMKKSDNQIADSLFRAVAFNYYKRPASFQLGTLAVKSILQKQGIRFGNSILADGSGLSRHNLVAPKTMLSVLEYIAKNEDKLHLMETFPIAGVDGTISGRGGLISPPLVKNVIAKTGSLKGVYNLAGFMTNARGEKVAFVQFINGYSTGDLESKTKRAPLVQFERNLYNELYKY

- IC50 (H. influenzae PBP4): > 121 µM
- IC50 (S. pneumoniae PBP2X): > 241 µM
- IC50 (H. influenzae PBP2): 11.3 µM
- IC50 (H. influenzae PBP3a/b): > 121 µM
- IC50 (H. influenzae PBP5): > 121 µM
- MIC (H. influenzae): 64 µg/mL (≈ 241 µM)
- IC50 (H. influenzae PBP1b): > 121 µM
- IC50 (H. influenzae PBP1a): > 121 µM
- Relative binding (IC50) for PBP 1a/b (S. pneumoniae PBP1a/b): >64 µg/mL
- MIC (S. pneumoniae): 256 µg/mL (≈ 965 µM)
- Relative binding (IC50) for PBP 2a/b (S. pneumoniae PBP2a/b): >64 µg/mL
Structure (SMILES): NC(=O)[C@@H]1CC[C@@H]2CN1C(=O)N2OS(=O)(=O)O [AVI, avibactam]
